Measurements reported in ChEMBL document CHEMBL1811811, “Characterization of anticancer properties of 2,6-diisopropylphenol-docosahexaenoate and analogues in breast cancer cells” (Bioorg Med Chem, 2010).
Activity calls are given as the source filed them. The calls are words filed in the database; no cut-off is given here.

Assays:
MDA-MB-231 [1] = assay: Growth inhibition of human MDA-MB-231 cells after 48 hrs by WST1 assay; format: functional, cell-based
Summary of the method: (§1)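 Cells seeded at 5000/well, grown overnight (18 h) in DMEM complete medium, then switched to DMEM with 2% FBS plus treatment for 48 h at 37 °C, 5% CO2; ethanol vehicle control. WST-1 read at day 0 (baseline, X) and end; growth normalized as (Y−X)/X×100, 100 to 0 = growth inhibition, 0 to −100 = cell death. Mean ± SD, at least four experiments.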

MDA-MB-231 [2] = assay: Total growth inhibition of human MDA-MB-231 cells after 48 hrs by WST1 assay; format: functional; summary of the method: as §1
MDA-MB-231 [3] = assay: Induction of apoptosis in human MDA-MB-231 cells assessed as viable cells at 1 uM after 24 hrs by annexin V/propidium iodide staining based FACS flow cytometry (reference value: 89 +/- 1 %); format: functional; settings: MDA-MB-231, 24 h, read-out: Activity
MCF7 [4] = assay: Cytotoxicity against human MCF7 cells at 25 uM after 48 hrs by WST1 assay; format: functional, cell-based; summary of the method: as §1
MCF7 [5] = assay: Growth inhibition of human MCF7 cells at 25 uM after 48 hrs by WST1 assay; format: functional, cell-based; summary of the method: as §1
MDA-MB-231 [6] = assay: Induction of apoptosis in human MDA-MB-231 cells assessed as viable cells at 10 uM after 24 hrs by annexin V/propidium iodide staining based FACS flow cytometry (reference value: 89 +/- 1 %); format: functional; settings: MDA-MB-231, 24 h, read-out: Activity
MDA-MB-231 [7] = assay: Induction of apoptosis in human MDA-MB-231 cells assessed as apoptotic cells at 1 uM after 24 hrs by annexin V/propidium iodide staining based FACS flow cytometry (reference value: 1.8 +/- 0.3 %); format: functional
MDA-MB-231 [8] = assay: Induction of apoptosis in human MDA-MB-231 cells assessed as apoptotic cells at 10 uM after 24 hrs by annexin V/propidium iodide staining based FACS flow cytometry (reference value: 1.8 +/- 0.3 %); format: functional
MDA-MB-231 [9] = assay: Induction of apoptosis in human MDA-MB-231 cells assessed as necrotic cells at 1 uM after 24 hrs by annexin V/propidium iodide staining based FACS flow cytometry (reference value: 9.2 +/- 0.8 %); format: functional
MDA-MB-231 [10] = assay: Induction of apoptosis in human MDA-MB-231 cells assessed as necrotic cells at 10 uM after 24 hrs by annexin V/propidium iodide staining based FACS flow cytometry (reference value: 9.2 +/- 0.8 %); format: functional
MDA-MB-361 [11] = assay: Growth inhibition of human MDA-MB-361 cells at 25 uM after 48 hrs by WST1 assay; format: functional, cell-based; summary of the method: as §1
MDA-MB-361 [12] = assay: Cytotoxicity against human MDA-MB-361 cells at 25 uM after 48 hrs by WST1 assay; format: functional, cell-based; summary of the method: as §1
AU565 [13] = assay: Growth inhibition of human AU565 cells at 25 uM after 48 hrs by WST1 assay; format: functional, cell-based; summary of the method: as §1
AU565 [14] = assay: Cytotoxicity against human AU565 cells at 25 uM after 48 hrs by WST1 assay; format: functional, cell-based; summary of the method: as §1
HMEC [15] = assay: Growth inhibition of human HMEC cells at 25 uM after 48 hrs by WST1 assay; format: cell-based; summary of the method: as §1
HMEC [16] = assay: Cytotoxicity against human HMEC cells at 25 uM after 48 hrs by WST1 assay; format: cell-based; summary of the method: as §1
MDA-MB-231 [17] = assay: Growth inhibition of human MDA-MB-231 cells at 25 uM after 48 hrs by WST1 assay; format: functional, cell-based; summary of the method: as §1
[18] = target: T1, Histone deacetylase (Homo sapiens) (UniProt Q13547+O15379+Q9UBN7+Q92769+Q9UQL6+Q8WUI4+Q9BY41+Q96DB2+P56524+Q9UKV0+Q969S8); assay: Inhibition of HDAC in human MDA-MB-231 cells up to 25 uM after 2 hrs relative to control; format: cell-based
Summary of the method: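 MDA-MB-231 cells treated 2 h at 37 °C in DMEM with 2% FBS with varying concentrations; rinsed in PBS, trypsinized, normalized to 2×10^6 cells/mL in PBS with 0.1% Triton X-100, sonicated on ice. Total (non-specific) HDAC activity measured with a fluorometric kit; trichostatin A used for maximum inhibition to correct non-specific readings. Expressed as % of total HDAC activity versus vehicle.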

Serum [19] = assay: Stability in human serum at 1 mM incubated for 2 hrs at 37 degC by HPLC; settings: 1000 µM
Serum [20] = assay: Stability in mouse serum at 1 mM incubated for 2 hrs at 37 degC by HPLC; settings: 1000 µM
MDA-MB-231 [21] = assay: Cytotoxicity against human MDA-MB-231 cells at 10 uM after 48 hrs by WST1 assay; format: functional, cell-based; summary of the method: as §1
[22] = target: T1, Histone deacetylase (Homo sapiens); assay: Inhibition of HDAC in human MDA-MB-231 cells after 2 hrs; format: cell-based
Summary of the method: (§2)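 Cells exposed 2 h at 37 °C to varying concentrations in DMEM/2% FBS, washed, trypsinized, adjusted to 2×10^6 cells/mL in PBS with 0.1% Triton X-100, and sonicated on ice. Total HDAC activity measured with a fluorometric kit; trichostatin A used as maximum inhibition to correct non-specific signal. Expressed as % of total HDAC activity versus vehicle.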

[23] = target: T1, Histone deacetylase (Homo sapiens); assay: Inhibition of HDAC in human MDA-MB-231 cells at 10 to 25 uM after 2 hrs relative to control; format: cell-based; summary of the method: as §2
[24] = Homo sapiens, MDA-MB-231, 48 h, read-out: IC50

`CC/C=C\C/C=C\C/C=C\C/C=C\C/C=C\C/C=C\CCC(=O)Nc1c(C(C)C)cccc1C(C)C` was tested, and the IC50 (MDA-MB-231 [1]; [24]) was 3.7 µM and the TGI (MDA-MB-231 [2]; MDA-MB-231, 48 h) was 5.5 µM.

For `CC/C=C\C/C=C\C/C=C\C/C=C\C/C=C\C/C=C\CCC(=O)Nc1ccccc1C(C)C`, the IC50 (MDA-MB-231 [1]; [24]) was 6.5 µM and the TGI (MDA-MB-231 [2]; MDA-MB-231, 48 h) was 8.5 µM.

For `CC(C)c1ccccc1O`, the viability at 1 µM (MDA-MB-231 [3]) was 93.7%, the Activity (MCF7 [4]) was “inactive” and the “growth inhibition (GI)” value (MCF7 [5]) was “inactive”. It also gave a viability at 10 µM (MDA-MB-231 [6]) of 88.8%, an Activity (MDA-MB-231 [7]) of 1.5% and an Activity (MDA-MB-231 [8]) of 2.2%. The Activity (MDA-MB-231 [9]) was 4.9%, the Activity (MDA-MB-231 [10]) was 9% and the “growth inhibition (GI)” value (MDA-MB-361 [11]) was “inactive”. For the same compound, the Activity (MDA-MB-361 [12]) was “inactive”, the “growth inhibition (GI)” value (AU565 [13]) was “inactive” and the Activity (AU565 [14]) was “inactive”. The Activity (HMEC [15]) was “Non-toxic” and the Activity (HMEC [16]) was “Non-toxic”.

`CC/C=C\C/C=C\C/C=C\C/C=C\C/C=C\C/C=C\CCC(=O)O` [DOCONEXENT] was tested, and the viability at 1 µM (MDA-MB-231 [3]) was 90.3%, the “growth inhibition (GI)” value (MDA-MB-231 [1]) was “Dose-dependent effect” and the “growth inhibition (GI)” value (MDA-MB-231 [17]) was “inactive”. The viability at 10 µM (MDA-MB-231 [6]) was 87.6%, the Activity (MDA-MB-231 [7]) was 2.1% and the Activity (MDA-MB-231 [8]) was 1.8%. For the same compound, the Activity (MDA-MB-231 [9]) was 7.6%, the Activity (MDA-MB-231 [10]) was 10.7% and the inhibition [18] was “inactive”. The Stability (Serum [19]) was “Stable” and the Stability (Serum [20]) was “Stable”.

`CC/C=C\C/C=C\C/C=C\C/C=C\C/C=C\C/C=C\CCC(=O)Nc1ccccc1` was tested, and the IC50 (MDA-MB-231 [1]; mda-mb-231) was “Not Active” and the TGI (MDA-MB-231 [2]) was “inactive”.

`CC(C)c1cccc(C(C)C)c1O` [PROPOFOL] was tested, and the viability at 1 µM (MDA-MB-231 [3]) was 90.9%, the Activity (MCF7 [4]) was “inactive” and the “growth inhibition (GI)” value (MCF7 [5]) was “inactive”. For the same compound, the viability at 10 µM (MDA-MB-231 [6]) was 88.2%, the Activity (MDA-MB-231 [7]) was 2% and the Activity (MDA-MB-231 [8]) was 2.4%. The Activity (MDA-MB-231 [9]) was 7.1%, the Activity (MDA-MB-231 [10]) was 9.4% and the “growth inhibition (GI)” value (MDA-MB-361 [11]) was “inactive”. For the same compound, the Activity (MDA-MB-361 [12]) was “inactive”, the “growth inhibition (GI)” value (AU565 [13]) was “inactive” and the Activity (AU565 [14]) was “inactive”. For the same compound, the Activity (HMEC [15]) was “Non-toxic”, the Activity (HMEC [16]) was “Non-toxic” and the inhibition [18] was “inactive”.

For `CC/C=C\C/C=C\C/C=C\C/C=C\C/C=C\C/C=C\CCC(=O)Oc1c(C(C)C)cccc1C(C)C`, the viability at 1 µM (MDA-MB-231 [3]) was 90.5%, the Activity (MCF7 [4]) was “Active” and the “growth inhibition (GI)” value (MDA-MB-231 [1]) was “Dose-dependent effect”. The IC50 (MDA-MB-231 [1]; [24]) was 2.9 µM, the TGI (MDA-MB-231 [2]; MDA-MB-231, 48 h) was 4.2 µM and the Activity (MDA-MB-231 [21]) was “Active”. The “growth inhibition (GI)” value (MCF7 [5]) was “Active”, the viability at 10 µM (MDA-MB-231 [6]) was 37.4% and the Activity (MDA-MB-231 [7]) was 1.8%. The Activity (MDA-MB-231 [8]) was 22.2%, the Activity (MDA-MB-231 [9]) was 7.7% and the Activity (MDA-MB-231 [10]) was 40.4%. The “growth inhibition (GI)” value (MDA-MB-361 [11]) was “Active”, the Activity (MDA-MB-361 [12]) was “Active” and the “growth inhibition (GI)” value (AU565 [13]) was “Active”. The Activity (AU565 [14]) was “Active”, the Activity (HMEC [15]) was “Non-toxic” and the Activity (HMEC [16]) was “Non-toxic”. The inhibition [22] was “Dose-dependent effect”, the inhibition [23] was 30% and the Stability (Serum [19]) was “Stable”. The Stability (Serum [20]) was “Stable”.

With `CC/C=C\C/C=C\C/C=C\C/C=C\C/C=C\C/C=C\CCC(=O)Oc1ccccc1` the “growth inhibition (GI)” value (MDA-MB-231 [1]) was “inactive”, the IC50 (MDA-MB-231 [1]; [24]) was greater than 25 µM and the TGI (MDA-MB-231 [2]; MDA-MB-231, 48 h) was greater than 25 µM.

With `Oc1ccccc1C1CCCCC1` the “growth inhibition (GI)” value (MDA-MB-231 [17]) was “Active”.

`CC/C=C\C/C=C\C/C=C\C/C=C\C/C=C\C/C=C\CCC(=O)Oc1ccc(C(C)C)cc1C(C)C` was tested, and the “growth inhibition (GI)” value (MDA-MB-231 [1]) was “Dose-dependent effect”, the IC50 (MDA-MB-231 [1]; [24]) was 7.3 µM and the TGI (MDA-MB-231 [2]; MDA-MB-231, 48 h) was 12.6 µM.

With `CC/C=C\C/C=C\C/C=C\C/C=C\C/C=C\C/C=C\CCC(=O)Oc1ccccc1C(C)C` the viability at 1 µM (MDA-MB-231 [3]) was 89.6%, the Activity (MCF7 [4]) was “Active” and the “growth inhibition (GI)” value (MDA-MB-231 [1]) was “Dose-dependent effect”. The IC50 (MDA-MB-231 [1]; [24]) was 8.2 µM, the TGI (MDA-MB-231 [2]; MDA-MB-231, 48 h) was 12.1 µM and the Activity (MDA-MB-231 [21]) was “Active”. For the same compound, the “growth inhibition (GI)” value (MCF7 [5]) was “Active”, the viability at 10 µM (MDA-MB-231 [6]) was 36.2% and the Activity (MDA-MB-231 [7]) was 1.8%. For the same compound, the Activity (MDA-MB-231 [8]) was 26.4%, the Activity (MDA-MB-231 [9]) was 8.6% and the Activity (MDA-MB-231 [10]) was 37.5%. The “growth inhibition (GI)” value (MDA-MB-361 [11]) was “Active”, the Activity (MDA-MB-361 [12]) was “Active” and the “growth inhibition (GI)” value (AU565 [13]) was “Active”. The Activity (AU565 [14]) was “Active”, the Activity (HMEC [15]) was “Non-toxic” and the Activity (HMEC [16]) was “Non-toxic”. The Stability (Serum [19]) was “Stable” and the Stability (Serum [20]) was “Stable”.

For `CC/C=C\C/C=C\C/C=C\C/C=C\C/C=C\C/C=C\CCC(=O)Oc1ccccc1C1CCCCC1`, the “growth inhibition (GI)” value (MDA-MB-231 [1]) was “Dose-dependent effect”, the IC50 (MDA-MB-231 [1]; [24]) was 8.4 µM and the TGI (MDA-MB-231 [2]; MDA-MB-231, 48 h) was 18.7 µM.
